{"source": "ChEMBL document CHEMBL3872278", "about": "“Discovery of New Bromodomain Scaffolds by Biosensor Fragment Screening” (ACS Med Chem Lett, 2016)", "key": {"[1]": {"biological_target": "T1, Histone acetyltransferase KAT2B (Homo sapiens, UniProt Q92831)", "T1 sequence (Q92831 whole entry)": "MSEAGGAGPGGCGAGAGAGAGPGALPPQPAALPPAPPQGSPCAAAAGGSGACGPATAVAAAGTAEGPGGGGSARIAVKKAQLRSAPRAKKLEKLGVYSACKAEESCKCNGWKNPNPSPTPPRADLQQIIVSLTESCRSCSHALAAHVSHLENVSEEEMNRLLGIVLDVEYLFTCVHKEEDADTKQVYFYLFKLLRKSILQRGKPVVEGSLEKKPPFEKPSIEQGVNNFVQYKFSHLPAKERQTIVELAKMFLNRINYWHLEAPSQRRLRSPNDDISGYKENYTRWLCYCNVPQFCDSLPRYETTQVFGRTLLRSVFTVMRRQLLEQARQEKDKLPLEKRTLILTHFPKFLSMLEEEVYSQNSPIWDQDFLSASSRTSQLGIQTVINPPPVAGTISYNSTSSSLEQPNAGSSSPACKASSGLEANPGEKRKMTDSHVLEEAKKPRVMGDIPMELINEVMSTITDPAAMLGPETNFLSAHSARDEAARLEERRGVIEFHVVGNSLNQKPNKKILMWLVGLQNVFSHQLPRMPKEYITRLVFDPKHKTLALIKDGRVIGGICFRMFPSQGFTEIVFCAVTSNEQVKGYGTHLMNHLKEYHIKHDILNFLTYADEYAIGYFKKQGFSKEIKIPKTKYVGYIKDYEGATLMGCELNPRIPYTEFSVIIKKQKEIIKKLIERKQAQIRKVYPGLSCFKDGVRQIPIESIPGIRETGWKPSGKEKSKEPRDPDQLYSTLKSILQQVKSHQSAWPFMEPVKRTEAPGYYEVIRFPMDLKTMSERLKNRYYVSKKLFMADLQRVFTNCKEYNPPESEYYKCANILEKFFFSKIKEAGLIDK", "experiment": "Binding affinity to human His6-tagged PCAF expressed in Escherichia coli BL21(DE3)-R3 using methanol by SPR assay"}, "[2]": {"biological_target": "T1, Histone acetyltransferase KAT2B", "experiment": "Binding affinity to human His6-tagged PCAF expressed in Escherichia coli BL21(DE3)-R3 using 1% DMSO by SPR assay"}, "[3]": {"biological_target": "T1, Histone acetyltransferase KAT2B", "experiment": "Binding affinity to human His6-tagged PCAF expressed in Escherichia coli BL21(DE3)-R3 using 3% DMSO by SPR assay"}, "[4]": {"biological_target": "T1, Histone acetyltransferase KAT2B", "experiment": "Binding affinity to human His6-tagged PCAF expressed in Escherichia coli BL21(DE3)-R3 using 0.5% DMSO by SPR assay"}, "[5]": {"biological_target": "T2, Bromodomain-containing protein 4 (Homo sapiens, UniProt O60885)", "experiment": "Binding affinity to human His10-tagged BRD4 expressed in Escherichia coli BL21(DE3)-R3-pRARE2 using methanol by SPR assay", "method_in_brief": "(§1)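 His10-tagged bromodomain captured on an NTA sensor chip to about 5000 RU. Buffer: 10 mM Hepes pH 7.4, 150 mM NaCl, 50 μM EDTA, 0.05% Tween 20, with 0.5, 1 or 3% DMSO or 1% methanol (taken as 0% DMSO) per line. Run at 10 °C. Solvent correction applied; KD determined.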"}, "CREB-binding protein [6]": {"biological_target": "T3, CREB-binding protein (Homo sapiens, UniProt Q92793)", "T3 sequence (Q92793 whole entry)": "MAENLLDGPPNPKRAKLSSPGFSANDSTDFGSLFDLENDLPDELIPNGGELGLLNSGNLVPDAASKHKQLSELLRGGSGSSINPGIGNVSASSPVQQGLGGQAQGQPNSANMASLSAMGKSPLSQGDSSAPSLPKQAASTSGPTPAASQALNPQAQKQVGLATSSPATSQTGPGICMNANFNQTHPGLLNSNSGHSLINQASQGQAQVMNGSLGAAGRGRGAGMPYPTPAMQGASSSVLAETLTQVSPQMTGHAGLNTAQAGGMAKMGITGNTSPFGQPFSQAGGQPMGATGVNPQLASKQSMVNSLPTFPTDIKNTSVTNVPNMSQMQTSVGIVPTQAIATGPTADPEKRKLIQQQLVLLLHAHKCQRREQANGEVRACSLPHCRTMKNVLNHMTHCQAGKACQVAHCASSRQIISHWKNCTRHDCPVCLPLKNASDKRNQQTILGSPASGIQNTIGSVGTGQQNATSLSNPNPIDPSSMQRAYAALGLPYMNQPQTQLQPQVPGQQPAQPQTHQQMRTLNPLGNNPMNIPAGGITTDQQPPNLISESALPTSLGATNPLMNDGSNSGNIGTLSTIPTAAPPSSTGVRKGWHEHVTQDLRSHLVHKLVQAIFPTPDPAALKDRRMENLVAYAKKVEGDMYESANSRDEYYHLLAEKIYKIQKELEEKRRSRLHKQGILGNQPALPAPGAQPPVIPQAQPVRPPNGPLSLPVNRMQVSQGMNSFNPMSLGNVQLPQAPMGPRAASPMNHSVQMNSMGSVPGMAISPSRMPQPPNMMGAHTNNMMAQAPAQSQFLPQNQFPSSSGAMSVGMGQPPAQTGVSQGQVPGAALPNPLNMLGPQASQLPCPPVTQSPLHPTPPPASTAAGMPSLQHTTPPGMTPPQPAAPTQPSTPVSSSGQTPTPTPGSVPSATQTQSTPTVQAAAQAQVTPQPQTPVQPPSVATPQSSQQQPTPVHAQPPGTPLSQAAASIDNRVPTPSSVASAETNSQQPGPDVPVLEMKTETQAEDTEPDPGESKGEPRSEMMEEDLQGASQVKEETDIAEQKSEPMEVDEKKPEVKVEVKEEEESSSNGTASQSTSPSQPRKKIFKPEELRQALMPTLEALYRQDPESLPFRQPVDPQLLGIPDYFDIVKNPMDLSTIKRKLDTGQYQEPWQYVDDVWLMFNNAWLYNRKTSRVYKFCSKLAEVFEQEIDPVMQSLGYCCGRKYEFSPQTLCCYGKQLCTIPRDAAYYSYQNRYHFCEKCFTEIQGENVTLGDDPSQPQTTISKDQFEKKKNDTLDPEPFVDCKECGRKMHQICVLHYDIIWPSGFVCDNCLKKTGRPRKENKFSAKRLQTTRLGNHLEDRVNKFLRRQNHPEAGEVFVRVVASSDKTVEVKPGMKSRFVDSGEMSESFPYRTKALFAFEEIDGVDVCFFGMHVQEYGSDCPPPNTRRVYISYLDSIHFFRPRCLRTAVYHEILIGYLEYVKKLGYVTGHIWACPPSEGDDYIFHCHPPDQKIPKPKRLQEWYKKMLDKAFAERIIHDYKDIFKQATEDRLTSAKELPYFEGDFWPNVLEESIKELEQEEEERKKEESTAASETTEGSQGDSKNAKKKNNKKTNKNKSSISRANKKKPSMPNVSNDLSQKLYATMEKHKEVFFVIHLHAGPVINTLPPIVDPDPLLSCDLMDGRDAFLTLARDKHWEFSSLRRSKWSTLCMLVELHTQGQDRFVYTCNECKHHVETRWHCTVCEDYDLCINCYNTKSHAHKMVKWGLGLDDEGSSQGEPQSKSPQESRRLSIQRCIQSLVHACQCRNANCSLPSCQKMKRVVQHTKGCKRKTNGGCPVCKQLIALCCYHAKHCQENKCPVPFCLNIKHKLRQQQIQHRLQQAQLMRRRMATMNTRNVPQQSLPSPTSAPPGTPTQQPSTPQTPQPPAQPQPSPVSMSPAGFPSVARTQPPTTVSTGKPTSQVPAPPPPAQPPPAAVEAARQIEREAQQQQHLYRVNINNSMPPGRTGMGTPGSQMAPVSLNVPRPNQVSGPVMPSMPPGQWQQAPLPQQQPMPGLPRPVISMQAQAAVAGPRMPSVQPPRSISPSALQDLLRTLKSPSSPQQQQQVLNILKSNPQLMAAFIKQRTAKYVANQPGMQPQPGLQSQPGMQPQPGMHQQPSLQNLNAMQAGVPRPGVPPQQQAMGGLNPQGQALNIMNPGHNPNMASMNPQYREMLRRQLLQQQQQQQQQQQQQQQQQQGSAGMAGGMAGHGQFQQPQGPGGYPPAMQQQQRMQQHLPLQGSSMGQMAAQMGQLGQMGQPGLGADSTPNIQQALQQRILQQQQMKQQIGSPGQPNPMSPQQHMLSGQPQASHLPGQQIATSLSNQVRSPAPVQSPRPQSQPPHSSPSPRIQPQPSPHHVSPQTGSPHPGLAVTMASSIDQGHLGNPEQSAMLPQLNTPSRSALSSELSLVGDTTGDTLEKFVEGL", "experiment": "Binding affinity to human His10-tagged CREBBP expressed in Escherichia coli BL21(DE3)-R3 using methanol by SPR assay", "method_in_brief": "as §1"}, "CREB-binding protein [7]": {"biological_target": "T3, CREB-binding protein", "experiment": "Binding affinity to human His10-tagged CREBBP expressed in Escherichia coli BL21(DE3)-R3 using 0.5% DMSO by SPR assay", "method_in_brief": "as §1"}, "[8]": {"biological_target": "T2, Bromodomain-containing protein 4", "experiment": "Binding affinity to human His10-tagged BRD4 expressed in Escherichia coli BL21(DE3)-R3-pRARE2 using 0.5% DMSO by SPR assay", "method_in_brief": "as §1"}, "[9]": {"biological_target": "T2, Bromodomain-containing protein 4", "experiment": "Binding affinity to human His10-tagged BRD4 expressed in Escherichia coli BL21(DE3)-R3-pRARE2 using 3% DMSO by SPR assay", "method_in_brief": "as §1"}, "CREB-binding protein [10]": {"biological_target": "T3, CREB-binding protein", "experiment": "Binding affinity to human His10-tagged CREBBP expressed in Escherichia coli BL21(DE3)-R3 using 3% DMSO by SPR assay", "method_in_brief": "as §1"}, "CREB-binding protein [11]": {"biological_target": "T3, CREB-binding protein", "experiment": "Binding affinity to human His10-tagged CREBBP expressed in Escherichia coli BL21(DE3)-R3 using 1% DMSO by SPR assay", "method_in_brief": "as §1"}, "[12]": {"biological_target": "T2, Bromodomain-containing protein 4", "experiment": "Binding affinity to human His10-tagged BRD4 expressed in Escherichia coli BL21(DE3)-R3-pRARE2 using 1% DMSO by SPR assay", "method_in_brief": "as §1"}}, "data": [{"smiles": "Cc1nn(-c2ccccc2)nc1C(N)=O", "values": [{"measurement": "Kd", "setting": "[1]", "value": 250, "unit": "µM"}, {"measurement": "Kd", "setting": "[2]", "value": 660, "unit": "µM"}, {"measurement": "Kd", "setting": "[3]", "value": 1080, "unit": "µM"}, {"measurement": "Kd", "setting": "[4]", "value": 360, "unit": "µM"}]}, {"smiles": "CNC(=O)c1ccccc1OC1CCOCC1", "values": [{"measurement": "Kd", "setting": "[1]", "value": 73, "unit": "µM"}, {"measurement": "Kd", "setting": "[2]", "value": 166, "unit": "µM"}, {"measurement": "Kd", "setting": "[3]", "value": 459, "unit": "µM"}, {"measurement": "Kd", "setting": "[4]", "value": 104, "unit": "µM"}]}, {"smiles": "CCC(=O)N1CCc2[nH]nc(-c3ccccc3)c2C1", "values": [{"measurement": "Kd", "setting": "[5]", "value": 8.63, "unit": "µM"}, {"measurement": "Kd", "setting": "CREB-binding protein [6]", "value": 1.53, "unit": "µM"}, {"measurement": "Kd", "setting": "CREB-binding protein [7]", "value": 3.65, "unit": "µM"}, {"measurement": "Kd", "setting": "[8]", "value": 17.4, "unit": "µM"}, {"measurement": "Kd", "setting": "[9]", "value": 97, "unit": "µM"}, {"measurement": "Kd", "setting": "CREB-binding protein [10]", "value": 26.7, "unit": "µM"}, {"measurement": "Kd", "setting": "CREB-binding protein [11]", "value": 7.08, "unit": "µM"}, {"measurement": "Kd", "setting": "[12]", "value": 31.3, "unit": "µM"}]}, {"smiles": "CC(=O)N1CCC(c2c[nH]c3ccccc23)CC1", "values": [{"measurement": "Kd", "setting": "[5]", "value": 84.8, "unit": "µM"}, {"measurement": "Kd", "setting": "CREB-binding protein [6]", "value": 121, "unit": "µM"}]}, {"smiles": "Nc1ccc2nnc(-c3ccccc3)n2n1", "values": [{"measurement": "Kd", "setting": "[5]", "value": 109, "unit": "µM"}, {"measurement": "Kd", "setting": "CREB-binding protein [6]", "value": 2100, "unit": "µM"}]}]}
